Reference: ChEMBL document CHEMBL5126672, “Discovery of κ Opioid Receptor (KOR)-Selective d-Tetrapeptides with Improved In Vivo Antinociceptive Effect after Peripheral Administration” (ACS Med Chem Lett, 2022)
Activity calls are given as the source filed them. The rule behind the calls is not given here. Square brackets hold non-standard residues; d marks the D form. Peptide text beside a SMILES is read from it. dNle = CCCC[C@@H](N)C(=O)O

Experiments:
[1] = target: T1, Kappa-type opioid receptor (Cavia porcellus, UniProt P41144); experiment: Displacement of [3H]-HS665 from KOR in guinea pig brain membranes; type: cell membranes, Membrane
[2] = target: Kappa-type opioid receptor (Cavia porcellus) (UniProt P41144); experiment: (§1) Agonist activity at KOR in guinea pig brain membranes assessed as stimulation of [35S]GTPgammaS binding measured after 1 hr by liquid scintillation counting analysis; type: functional, cell membranes; conditions: Membrane, filed as agonist, DDE = dose-dependent effect
[3] = target: T1, Kappa-type opioid receptor; experiment: as §1; type: functional, cell membranes, Membrane
[4] = tested on: Mus musculus; experiment: Antinociceptive activity in CD-1 mouse assessed as maximum possible effect at 10 nmol, icv measured after 15 to 120 mins by tail-flick test; type: functional, organism-based; conditions: time 15-120 min
Procedure, shortened: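 Tail flick test in mice after intracerebroventricular injection of 10 nmol/mouse, with vehicle-treated and U50,488H control groups. Antinociception was expressed as maximum possible effect. N = 7 per group.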

[5] = tested on: Mus musculus; experiment: Antinociceptive activity in CD-1 mouse assessed as maximum possible effect at 20 umol/kg, iv measured after 15 to 120 mins by tail-flick test; type: functional, organism-based; conditions: dose 20.0 µmol/kg, time 15-120 min
Procedure, shortened: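 Intravenous dosing at 20 μmol/kg in mice, followed by tail flick testing with antinociception expressed as maximum possible effect. Vehicle-treated animals served as controls. N = 8.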

[6] = tested on: Mus musculus; experiment: Antinociceptive activity in formalin-induced CD-1 mouse model of nociception assessed as reduction in total time spent in paw licking during early phase at 100 nmol, sc pretreated for 15 mins followed by formalin challenge measured up to 10 mins by formalin test; type: functional, organism-based; conditions: time 25.0 min
Procedure, shortened: (§2)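 Subcutaneous injection into the mouse paw at 100 nmol/mouse, given 15 min before formalin challenge. Nociceptive behaviour was scored in the early and late phases against vehicle and U50,488H groups. Analysis used one-way ANOVA with Tukey's multiple comparisons test.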

[7] = tested on: Mus musculus; experiment: Antinociceptive activity in formalin-induced CD-1 mouse model of nociception assessed as reduction in total time spent in paw licking during late phase at 100 nmol, sc pretreated for 15 mins followed by formalin challenge measured after 10 to 40 mins by formalin test; type: functional, organism-based; conditions: time 15-55 min; procedure, shortened: as §2
[8] = Cmax in C57/BL6 mouse plasma at 13.9 mg/kg, iv administered via bolus by LC-MS/MS analysis; type: ADME, organism-based; design: dose 13.9 mg/kg, route iv
Procedure, shortened: (§3)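 Single intravenous bolus given to mice. Plasma concentrations were measured, and noncompartmental analysis gave Cmax, Tmax, t1/2 and AUC extrapolated to infinity. The calibration range was 10–1000 nM, with correlation coefficient >0.99 and the curve fit with 1/x2 weighting.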

[9] = Tmax in C57/BL6 mouse plasma at 13.9 mg/kg, iv administered via bolus by LC-MS/MS analysis; type: ADME, organism-based; procedure, shortened: as §3
[10] = Half life in C57/BL6 mouse plasma at 13.9 mg/kg, iv administered via bolus by LC-MS/MS analysis; type: ADME, organism-based; procedure, shortened: as §3
[11] = AUC (infinity) in C57/BL6 mouse plasma at 13.9 mg/kg, iv administered via bolus by LC-MS/MS analysis; type: ADME, organism-based; design: time infinity, dose 13.9 mg/kg, route iv; procedure, shortened: as §3
[12] = Drug uptake in C57/BL6 mouse brain at 13.9 mg/kg, iv administered via bolus by LC-MS/MS analysis; type: ADME, organism-based; conditions: in vivo, BLD = below limit of detection
Procedure, shortened: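 Single intravenous bolus given to mice. Brain homogenates were analysed for drug exposure against a calibration curve spanning 10–1000 nM, fit with 1/x2 weighting.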

Chain of Kappa-type opioid receptor (Cavia porcellus) (P41144 whole entry): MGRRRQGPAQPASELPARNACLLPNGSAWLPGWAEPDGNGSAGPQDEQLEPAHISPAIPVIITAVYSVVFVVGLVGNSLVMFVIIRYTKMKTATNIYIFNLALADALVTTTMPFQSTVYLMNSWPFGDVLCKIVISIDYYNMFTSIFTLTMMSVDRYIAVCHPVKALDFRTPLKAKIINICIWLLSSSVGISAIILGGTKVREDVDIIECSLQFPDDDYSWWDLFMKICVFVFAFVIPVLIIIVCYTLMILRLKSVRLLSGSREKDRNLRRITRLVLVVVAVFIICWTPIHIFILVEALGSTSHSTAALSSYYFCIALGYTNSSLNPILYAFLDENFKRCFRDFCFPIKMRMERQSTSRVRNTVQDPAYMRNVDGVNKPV
T1 sequence (P41144 whole entry): as above

Row | SMILES | Ki [1] | Activity [2] | EC50 [3] | Activity [4] | Activity [5] | Activity [6] | Activity [7] | Cmax [8] | Tmax [9] | half-life [10] | AUC(0-inf) [11] | Drug uptake [12]
1 | CCCC[C@@H](NC(=O)[C@@H](Cc1ccccc1)NC(=O)[C@H](N)Cc1cccc(F)c1)C(=O)N[C@H](CCCNC(=N)N)C(N)=O | 1.28 nM | Dde | 22.4 nM | Active | Active | Active | Active | – | – | – | – | –
2 | CCCC[C@@H](NC(=O)[C@@H](Cc1ccccc1)NC(=O)[C@H](N)Cc1ccccc1F)C(=O)N[C@H](CCCNC(=N)N)C(N)=O | 4.35 nM | – | 1350 nM | Active | – | Active | Active | – | – | – | – | –
3 | CCCC[C@@H](NC(=O)[C@@H](Cc1ccccc1)NC(=O)[C@H](N)Cc1ccccc1)C(=O)N[C@H](CCCNC(=N)N)C(N)=O (H-[dF][dF][dNle][dR]-NH2) | 2.33 nM | – | 26.3 nM | Active | – | – | – | 93 nM | 5 min | 12.7 min | 0.0364 µM·h | Bld
4 | CCCC[C@@H](NC(=O)[C@@H](Cc1ccccc1)NC(=O)[C@H](N)Cc1ccc(O)cc1)C(=O)N[C@H](CCCNC(=N)N)C(N)=O | 1.11 nM | Dde | 9550 nM | – | – | – | – | – | – | – | – | –
5 | Oc1cccc(CCN(CCc2ccccc2)CC2CCC2)c1 | 1.91 nM | – | – | – | – | – | – | – | – | – | – | –
6 | CCCC[C@@H](NC(=O)[C@@H](Cc1ccccc1)NC(=O)[C@H](N)Cc1c[nH]c2ccccc12)C(=O)N[C@H](CCCNC(=N)N)C(N)=O | 3.07 nM | Dde | 5.13 nM | – | – | – | – | – | – | – | – | –
7 | CCCC[C@@H](NC(=O)[C@@H](Cc1ccc(F)cc1)NC(=O)[C@H](N)Cc1ccccc1)C(=O)N[C@H](CCCNC(=N)N)C(N)=O | 0.92 nM | – | 955 nM | Active | Active | Active | Active | 109 nM | 15 min | 20.6 min | 0.0842 µM·h | Bld
8 | CCCC[C@@H](NC(=O)[C@@H](Cc1cccc(F)c1)NC(=O)[C@H](N)Cc1ccccc1)C(=O)N[C@H](CCCNC(=N)N)C(N)=O | 3 nM | Dde | 1860 nM | Active | – | Active | Active | – | – | – | – | –
9 | CCCC[C@@H](NC(=O)[C@H]1Cc2ccccc2CN1C(=O)[C@H](N)Cc1ccccc1)C(=O)N[C@H](CCCNC(=N)N)C(N)=O | 3.63 nM | – | 7.94 nM | – | – | – | – | – | – | – | – | –
